The results in this text go back to ChEMBL document CHEMBL4765302, “Design, synthesis and biological evaluation of novel histone deacetylase1/2 (HDAC1/2) and cyclin-dependent Kinase2 (CDK2) dual inhibitors against malignant cancer” (Eur J Med Chem, 2020).

Calls of active or inactive are those of the source. The calls are words filed in the database; no cut-off is given here.

Assay [1] has as its system A-375. Briefly: Induction of apoptosis in human A-375 cells assessed as late apoptotic cells at 2 uM incubated for 48 hrs by annexin V-FITC and PI staining based flow cytometry (reference value: 2.24 %). Format: functional.
Assay [2] concerns NCI-H460. Briefly: Induction of cell cycle arrest in human NCI-H460 cells assessed as reduction in G0/G1 phase at 0.5 to 2 uM incubated for 24 hrs by PI staining based flow cytometry. The format is functional. The note with it: dose 0.5-2 µM. In outline:
(§1)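 Treatment at 2, 1 and 0.5 μM for 24 h, alongside CS055 and roscovitine, against a DMSO (0.1 %) blank. Cells then stained with propidium iodide and analyzed by flow cytometry.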
On the technique in general: Flow cytometry measures light scatter and fluorescence of single cells or particles in a stream.

In assay [3] the test system is HeLa. The assay can be described thus: Induction of apoptosis in human HeLa cells assessed as necrotic cells incubated for 48 hrs by annexin V-FITC and PI staining based flow cytometry. The note with it: dose 0.5-2 µM. Format: functional, cell-based.
The subject of assay [4] is HeLa. Briefly: Induction of cell cycle arrest in human HeLa cells assessed as G2/M phase at 0.5 uM incubated for 24 hrs by PI staining based flow cytometry (reference value: 7.89 %). Format: functional. Summed up: as §1
In assay [5] the test system is NCI-H460. The assay can be described thus: Induction of apoptosis in human NCI-H460 cells assessed as viable cells at 0.5 uM incubated for 48 hrs by annexin V-FITC and PI staining based flow cytometry (reference value: 90.4 %). The format is functional. The note with it: read-out: Activity.
Assay [6] deals with Cyclin-dependent kinase 2 (Homo sapiens) (UniProt P24941). The assay can be described thus: Inhibition of CDK2 in human A-375 cells at 1 uM incubated for 12 hrs by DAPI and immunofluorescence staining based confocal microscopic analysis. Format: cell-based.
Assay [7] has as its system A-375. The assay can be described thus: Induction of apoptosis in human A-375 cells assessed as viable cells at 1 uM incubated for 48 hrs by annexin V-FITC and PI staining based flow cytometry (reference value: 96.3 %). Format: functional. The note with it: read-out: Activity.
Assay [8] relates to A-375. Briefly: Antiproliferative activity against human A-375 cells assessed as reduction in cell growth incubated for 72 hrs by CCK-8 assay. Format: functional, cell-based. The note with it: A-375, 72 h. Summed up:
(§2)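 IC50 by CCK-8 assay across five solid-tumour lines (HCT116, HepG2, H460, HeLa, A375). Run only for compounds chosen after the single-concentration screen, with CS055 and roscovitine as references.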
For orientation: Formazan colour is commonly taken as a measure of viable cells.

Assay [9] relates to HCT-116. Briefly: Induction of apoptosis in human HCT-116 cells assessed as necrotic cells at 1 uM incubated for 48 hrs by annexin V-FITC and PI staining based flow cytometry (reference value: 0.124 %). The format is functional.
The test system of assay [10] is A-375. Briefly: Induction of apoptosis in human A-375 cells assessed as necrotic cells incubated for 48 hrs by annexin V-FITC and PI staining based flow cytometry. Format: functional, cell-based. The note with it: dose 0.5-2 µM.
For assay [11], the system named is HeLa. The assay can be described thus: Induction of apoptosis in human HeLa cells assessed as late apoptotic cells at 1 uM incubated for 48 hrs by annexin V-FITC and PI staining based flow cytometry (reference value: 0.870 %). The format is functional.
In assay [12] the test system is HepG2. The assay can be described thus: Antiproliferative activity against human HepG2 cells assessed as reduction in cell growth incubated for 72 hrs by CCK-8 assay. Format: functional, cell-based. The note with it: HepG2, 72 h. Summed up:
as §2

In assay [13] the target is Histone deacetylase 1 (Homo sapiens, UniProt Q13547). Briefly: Potency index, ratio of IC50 of CS055 to IC50 of compound for inhibition of recombinant human HDAC1 using […] as substrate incubated for 10 mins followed by substrate addition and measured after 30 mins by fluorescence based assay.
Assay [14] concerns HCT-116. The assay can be described thus: Induction of apoptosis in human HCT-116 cells assessed as viable cells at 0.5 uM incubated for 48 hrs by annexin V-FITC and PI staining based flow cytometry (reference value: 93.9 %). Format: functional. The note with it: read-out: Activity.
Assay [15] deals with NCI-H460. Briefly: Induction of apoptosis in human NCI-H460 cells assessed as viable cells at 2 uM incubated for 48 hrs by annexin V-FITC and PI staining based flow cytometry (reference value: 90.4 %). The note with it: read-out: Activity. The format is functional.

Sequence of Histone deacetylase 1 (Q13547 whole entry): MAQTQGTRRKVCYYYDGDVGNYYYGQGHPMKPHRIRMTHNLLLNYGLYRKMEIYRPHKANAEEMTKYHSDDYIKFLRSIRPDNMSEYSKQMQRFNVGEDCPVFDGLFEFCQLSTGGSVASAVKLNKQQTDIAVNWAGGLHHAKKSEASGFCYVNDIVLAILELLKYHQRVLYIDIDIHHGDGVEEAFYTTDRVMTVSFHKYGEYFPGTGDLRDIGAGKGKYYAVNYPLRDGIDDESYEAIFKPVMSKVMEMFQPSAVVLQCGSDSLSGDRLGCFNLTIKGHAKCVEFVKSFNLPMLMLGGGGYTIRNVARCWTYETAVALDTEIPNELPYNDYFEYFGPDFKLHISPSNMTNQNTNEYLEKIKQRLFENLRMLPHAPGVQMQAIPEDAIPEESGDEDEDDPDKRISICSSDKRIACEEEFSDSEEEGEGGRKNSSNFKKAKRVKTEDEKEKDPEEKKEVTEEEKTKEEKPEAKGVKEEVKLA

Take `Cc1ccc(Nc2nc(Cl)nc3c2ncn3Cc2ccc(C(=O)Nc3ccccc3N)cc2)cc1`: the Activity was 84.8% in assay [1]; “Dose-dependent effect” in assay [3]; 51.85% in [4]; 0.65% in assay [9]; “Dose-dependent effect” in assay [10]; 8.63% in assay [11]. Further, the outcome in assay [2] was Active. Also, the values for the viability at 0.5 µM in assay [5] and in assay [14] were 88.7% and 21.3%, respectively. Moreover, the inhibition result in [6] is “Active”. For the same molecule, in [7], the viability at 1 µM was determined as 8.06%. Besides, the results for the IC50 in assay [8] and in [12] were 470 nM and 860 nM, respectively. For the same molecule, in assay [13], the Ratio IC50 came out at 3. Further, in [15], the viability at 2 µM worked out at 31.9%.

The term IC50 denotes the concentration at which inhibition is half-maximal.
